The values that follow come from ChEMBL document CHEMBL1157787, “Design, synthesis and evaluation of progesterone-adenine hybrids as bivalent inhibitors of P-glycoprotein-mediated multidrug efflux” (Bioorg Med Chem Lett, 2010).

The structures appear in SMILES notation.

The first data set deals with T1, ATP-dependent translocase ABCB1 (Homo sapiens, UniProt P08183). Put plainly: Inhibition of P-glycoprotein-mediated daunorubicin efflux in K562/R7 human leukemic cells overexpressing P-glycoprotein assessed as intracellular accumulation of daunorubicin at 10 uM after 1 hr by flow cytometry relative to progesterone. In kind it is cell-based. On the set-up: scale not given: the % may be the effect or the level left. In outline: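 Pgp-overexpressing resistant K562/R7 human leukemic cells; intracellular daunorubicin (1 μM) accumulation measured with compound at 10 μM. Accumulation with progesterone (10 μM) was set as 100%, and compound values were expressed as percent of that, with standard deviation.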
T1 sequence (P08183 whole entry): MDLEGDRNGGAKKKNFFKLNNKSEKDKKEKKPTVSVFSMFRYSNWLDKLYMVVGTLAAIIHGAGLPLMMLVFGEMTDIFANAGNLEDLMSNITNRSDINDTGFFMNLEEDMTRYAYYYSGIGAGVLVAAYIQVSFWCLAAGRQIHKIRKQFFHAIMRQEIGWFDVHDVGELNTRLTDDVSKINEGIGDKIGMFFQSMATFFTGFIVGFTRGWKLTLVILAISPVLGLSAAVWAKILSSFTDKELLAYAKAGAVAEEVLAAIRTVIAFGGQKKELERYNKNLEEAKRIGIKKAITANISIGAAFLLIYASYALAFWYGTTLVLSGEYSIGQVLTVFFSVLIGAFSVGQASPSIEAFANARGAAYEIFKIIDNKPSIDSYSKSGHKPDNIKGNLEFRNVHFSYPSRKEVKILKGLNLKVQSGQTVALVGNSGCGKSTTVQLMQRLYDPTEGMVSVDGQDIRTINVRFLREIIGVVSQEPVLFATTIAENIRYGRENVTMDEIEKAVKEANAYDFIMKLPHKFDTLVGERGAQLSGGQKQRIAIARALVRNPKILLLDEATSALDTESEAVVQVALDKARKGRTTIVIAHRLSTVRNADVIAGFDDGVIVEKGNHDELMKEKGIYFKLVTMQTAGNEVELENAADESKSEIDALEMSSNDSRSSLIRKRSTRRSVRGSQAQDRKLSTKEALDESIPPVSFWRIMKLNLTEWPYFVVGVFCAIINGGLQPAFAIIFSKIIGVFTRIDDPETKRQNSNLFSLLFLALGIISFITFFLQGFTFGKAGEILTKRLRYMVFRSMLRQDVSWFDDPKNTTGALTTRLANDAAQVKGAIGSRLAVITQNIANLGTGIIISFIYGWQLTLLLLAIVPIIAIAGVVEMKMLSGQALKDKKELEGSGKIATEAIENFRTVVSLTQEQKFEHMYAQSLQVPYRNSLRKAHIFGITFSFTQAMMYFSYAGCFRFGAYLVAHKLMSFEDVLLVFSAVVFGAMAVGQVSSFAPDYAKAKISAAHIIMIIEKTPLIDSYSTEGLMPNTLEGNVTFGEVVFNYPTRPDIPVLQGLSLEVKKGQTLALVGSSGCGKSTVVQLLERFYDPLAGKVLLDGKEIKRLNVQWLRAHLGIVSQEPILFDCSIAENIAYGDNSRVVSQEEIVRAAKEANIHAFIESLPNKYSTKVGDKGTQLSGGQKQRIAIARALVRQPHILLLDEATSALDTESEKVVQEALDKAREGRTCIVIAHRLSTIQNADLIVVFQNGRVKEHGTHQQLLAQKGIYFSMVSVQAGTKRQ
Take `C[C@]12CC[C@H]3[C@@H](CCC4=CC(=O)CC[C@@]43C)[C@@H]1CC[C@@H]2C(=O)NCCCCCCn1cnc2c(N)ncnc21`: the Activity is listed as 110.9%. Same read-out and setting: the figure for `C[C@]12CC[C@H]3[C@@H](CCC4=CC(=O)CC[C@@]43C)[C@@H]1CC[C@@H]2C(=O)NC/C=C/Cn1cnc2c(N)ncnc21` is 72.2%; for `C[C@]12CC[C@H]3[C@@H](CCC4=CC(=O)CC[C@@]43C)[C@@H]1CC[C@@H]2C(=O)NCC#CCn1cnc2c(N)ncnc21` it is 61.2%.

For `C[C@]12CC[C@H]3[C@@H](CCC4=CC(=O)CC[C@@]43C)[C@@H]1CC[C@@H]2C(=O)NCCCCn1cnc2c(N)ncnc21`, the Activity is listed as 78%. Still for that read-out and setting: the figure for `C[C@]12CC[C@H]3[C@@H](CCC4=CC(=O)CC[C@@]43C)[C@@H]1CC[C@@H]2C(=O)NCc1ccc(Cn2cnc3c(N)ncnc32)cc1` is 98.1%; for `C[C@]12CC[C@H]3[C@@H](CCC4=CC(=O)CC[C@@]43C)[C@@H]1CC[C@@H]2C(=O)NC[C@H]1CC[C@H](Cn2cnc3c(N)ncnc32)CC1` it is 98.9%; for `C[C@]12CC[C@H]3[C@@H](CCC4=CC(=O)CC[C@@]43C)[C@@H]1CC[C@@H]2C(=O)NC/C=C\Cn1cnc2c(N)ncnc21` it is 86.2%.

For a further data set, the system named is K562. Put plainly: Cytotoxicity against human K562 cells expressing very low P-glycoprotein at 10 uM after 24 hrs relative to control.
Compound `C[C@]12CC[C@H]3[C@@H](CCC4=CC(=O)CC[C@@]43C)[C@@H]1CC[C@@H]2C(=O)NCCCCCCn1cnc2c(N)ncnc21` had an Activity of 80%. Still for that read-out and setting: to `C[C@]12CC[C@H]3[C@@H](CCC4=CC(=O)CC[C@@]43C)[C@@H]1CC[C@@H]2C(=O)NC/C=C/Cn1cnc2c(N)ncnc21` belongs 80%. On the same count and under the same terms, the figure for `C[C@]12CC[C@H]3[C@@H](CCC4=CC(=O)CC[C@@]43C)[C@@H]1CC[C@@H]2C(=O)NCC#CCn1cnc2c(N)ncnc21` is 80%. Regarding `C[C@]12CC[C@H]3[C@@H](CCC4=CC(=O)CC[C@@]43C)[C@@H]1CC[C@@H]2C(=O)NCCCCn1cnc2c(N)ncnc21`, the Activity turned out to be 80%. Still for that read-out and setting: the figure for `C[C@]12CC[C@H]3[C@@H](CCC4=CC(=O)CC[C@@]43C)[C@@H]1CC[C@@H]2C(=O)NCc1ccc(Cn2cnc3c(N)ncnc32)cc1` is 80%; for `C[C@]12CC[C@H]3[C@@H](CCC4=CC(=O)CC[C@@]43C)[C@@H]1CC[C@@H]2C(=O)NC[C@H]1CC[C@H](Cn2cnc3c(N)ncnc32)CC1` it is 80%; for `C[C@]12CC[C@H]3[C@@H](CCC4=CC(=O)CC[C@@]43C)[C@@H]1CC[C@@H]2C(=O)NC/C=C\Cn1cnc2c(N)ncnc21` it is 80%.

The target of the next data set is T1, ATP-dependent translocase ABCB1. Kind of data set: Inhibition of P-glycoprotein-mediated daunorubicin efflux in K562/R7 human leukemic cells overexpressing P-glycoprotein assessed as intracellular accumulation of daunorubicin at 10 uM after 1 hr by flow cytometry. In kind it is cell-based. Further details: scale not given: the % may be the effect or the level left. The gist of the method: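 K562/R7 human leukemic cells overexpressing Pgp; intracellular daunorubicin (1 μM) accumulation measured with test compounds at 10 μM. Progesterone (10 μM) served as positive control; accumulation with progesterone set as 100%, values expressed as percent of progesterone accumulation; standard deviation reported.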
Turning to `CC(=O)[C@H]1CC[C@H]2[C@@H]3CCC4=CC(=O)CC[C@]4(C)[C@H]3CC[C@]12C` [PROGESTERONE], the Activity stood at 25%.
